Experimental data as given in ChEMBL document CHEMBL1126092, “Design, synthesis, and biological evaluation of novel 4-substituted 1-methyl-1,2,3,6-tetrahydropyridine analogs of MPTP” (J Med Chem, 1992).

How the values were obtained:
Details in all cases: cattle
[1] = molecular target: T1, Amine oxidase [flavin-containing] B (Bos taurus, UniProt P56560); experiment: Selectivity ratio for Vmax and KM values against MAO-B enzyme from bovine liver mitochondria
T1 sequence (P56560 whole entry): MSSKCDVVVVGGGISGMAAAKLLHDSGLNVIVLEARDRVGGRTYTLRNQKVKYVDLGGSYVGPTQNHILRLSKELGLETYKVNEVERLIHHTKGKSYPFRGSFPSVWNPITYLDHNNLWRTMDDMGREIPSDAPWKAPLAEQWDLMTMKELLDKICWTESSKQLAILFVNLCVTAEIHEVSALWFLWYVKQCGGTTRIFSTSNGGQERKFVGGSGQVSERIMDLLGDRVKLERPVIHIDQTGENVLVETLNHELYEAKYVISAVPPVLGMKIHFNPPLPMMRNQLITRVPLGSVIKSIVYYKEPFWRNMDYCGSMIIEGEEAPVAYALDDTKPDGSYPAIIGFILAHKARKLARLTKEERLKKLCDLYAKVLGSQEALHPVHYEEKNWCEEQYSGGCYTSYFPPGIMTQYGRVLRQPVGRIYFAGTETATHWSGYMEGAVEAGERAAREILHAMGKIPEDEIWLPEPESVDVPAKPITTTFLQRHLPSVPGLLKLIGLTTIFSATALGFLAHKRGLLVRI
Procedure, shortened: (§1)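 Bovine liver mitochondrial MAO-B, 0.05 unit/mL (unit = 1 μmol benzylamine→benzaldehyde per min; equivalent to 3.7 nmol protein), incubated at 37 °C in 0.1 M sodium phosphate pH 7.4. Reaction started by substrate addition, final 0.1–3.0 mM. Product formation monitored spectrophotometrically, initial rates taken 30–180 s after enzyme addition. Apparent Vmax and KM from double reciprocal plot.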

[2] = molecular target: T2, Monoamine oxidase B (MAO-B) (Bos taurus, UniProt P56560); experiment: (§2) Tested against Monoamine oxidase B enzyme from bovine liver mitochondria; procedure, shortened: as §1
T2 sequence (P56560 whole entry): T1 sequence (P56560 whole entry)

[3] = molecular target: T1, Amine oxidase [flavin-containing] B; experiment: as §2; procedure, shortened: as §1

SMILES | Ratio [1] | Km [2] | Vmax [3]
CN1CC=C(Sc2ccccc2)CC1 | 3425 |  | 
CN1CC=C(Cc2ccccc2)CC1 | 2674 |  | 
CN1CC=C(c2ccccc2)CC1 | 523 | 390 µM | 204 nM/min
CN1CC=C(OC(=O)N(C)C)CC1 | 57 |  | 
CN1CC=C(Oc2ccccc2)CC1 | 688 |  | 
CN1CC=C(OC(=O)N(C)c2ccccc2)CC1 | 67 |  | 
